# Test system: U2OS
# Assay: Multiplex assay against U2OS
# Format: toxicity, cell-based
# Conditions: human
# Method in brief: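 Four dyes were applied at seeding to live cells: Hoechst33342, BioTracker Green Microtubule Cytoskeleton Dye, MitoTracker Red and Annexin V Alexa Fluor 680. Imaging after compound addition used a CQ1 microscope at 37°C and 5% CO2. CellPathfinder machine-learning gating then sorted cells into Hoechst high-intensity objects or normal cells, normal cells into healthy, pyknosed or fragmented nuclei, and pyknosed cells into mitotic or apoptotic, with tubulin, mitochondrial-mass and membrane-permeability phenotypes given as per cents of healthy-nucleus cells.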
# [1] = 12 h, 1 µM, compound concentration 1 uM, replicate 1
# [2] = 12 h, 1 µM, compound concentration 1 uM, replicate 2
# [3] = 12 h, 10 µM, compound concentration 10 uM, replicate 1
# [4] = 12 h, 10 µM, compound concentration 10 uM, replicate 2
# [5] = 24 h, 1 µM, compound concentration 1 uM, replicate 1
# [6] = 24 h, 1 µM, compound concentration 1 uM, replicate 2
# [7] = 24 h, 10 µM, compound concentration 10 uM, replicate 1
# [8] = 24 h, 10 µM, compound concentration 10 uM, replicate 2
# [9] = 48 h, 1 µM, compound concentration 1 uM, replicate 1
# [10] = 48 h, 1 µM, compound concentration 1 uM, replicate 2
# [11] = 48 h, 10 µM, compound concentration 10 uM, replicate 1
# [12] = 48 h, 10 µM, compound concentration 10 uM, replicate 2
smiles,measurement,setting,value
S=C(NCCCc1c[nH]cn1)NCCCN(Cc1ccc(Cl)c(Cl)c1)c1ccc(Br)cn1,Population Apoptotic (%),[1],56%
same,Population Fragmented Nuclei (%),[1],9%
same,Population Healthy Nuclei (%),[1],76%
same,Population Hoechst High Intensity Objects (%),[1],9%
same,Population Membrane Permeable-Phenotype (%),[1],7%
same,Population Mitochondria Different-Phenotype (%),[1],31%
same,Population Mitotic Cells (%),[1],43%
same,Population Normal (%),[1],90%
same,Population Pyknosed Nuclei (%),[1],13%
same,Population Tubulin-Different-Phenotype (%),[1],32%
same,Total Cell Count,[1],193
same,Population Apoptotic (%),[2],0%
same,Population Fragmented Nuclei (%),[2],17%
same,Population Healthy Nuclei (%),[2],82%
same,Population Hoechst High Intensity Objects (%),[2],15%
same,Population Membrane Permeable-Phenotype (%),[2],8%
same,Population Mitochondria Different-Phenotype (%),[2],8%
same,Population Mitotic Cells (%),[2],0%
same,Population Normal (%),[2],84%
same,Population Pyknosed Nuclei (%),[2],0%
same,Population Tubulin-Different-Phenotype (%),[2],4%
same,Total Cell Count,[2],79
same,Population Apoptotic (%),[3],88%
same,Population Fragmented Nuclei (%),[3],47%
same,Population Healthy Nuclei (%),[3],4%
same,Population Hoechst High Intensity Objects (%),[3],15%
same,Population Mitotic Cells (%),[3],11%
same,Population Normal (%),[3],84%
same,Population Pyknosed Nuclei (%),[3],48%
same,Total Cell Count,[3],133
same,Population Apoptotic (%),[4],93%
same,Population Fragmented Nuclei (%),[4],25%
same,Population Healthy Nuclei (%),[4],2%
same,Population Hoechst High Intensity Objects (%),[4],11%
same,Population Membrane Permeable-Phenotype (%),[4],100%
same,Population Mitochondria Different-Phenotype (%),[4],100%
same,Population Mitotic Cells (%),[4],6%
same,Population Normal (%),[4],88%
same,Population Pyknosed Nuclei (%),[4],72%
same,Population Tubulin-Different-Phenotype (%),[4],100%
same,Total Cell Count,[4],33
same,Population Apoptotic (%),[5],66%
same,Population Fragmented Nuclei (%),[5],10%
same,Population Healthy Nuclei (%),[5],76%
same,Population Hoechst High Intensity Objects (%),[5],6%
same,Population Membrane Permeable-Phenotype (%),[5],6%
same,Population Mitochondria Different-Phenotype (%),[5],10%
same,Population Mitotic Cells (%),[5],33%
same,Population Normal (%),[5],93%
same,Population Pyknosed Nuclei (%),[5],12%
same,Population Tubulin-Different-Phenotype (%),[5],14%
same,Total Cell Count,[5],199
same,Population Apoptotic (%),[6],0%
same,Population Fragmented Nuclei (%),[6],19%
same,Population Healthy Nuclei (%),[6],80%
same,Population Hoechst High Intensity Objects (%),[6],8%
same,Population Membrane Permeable-Phenotype (%),[6],16%
same,Population Mitochondria Different-Phenotype (%),[6],8%
same,Population Mitotic Cells (%),[6],0%
same,Population Normal (%),[6],91%
same,Population Pyknosed Nuclei (%),[6],0%
same,Population Tubulin-Different-Phenotype (%),[6],20%
same,Total Cell Count,[6],79
same,Population Apoptotic (%),[7],97%
same,Population Fragmented Nuclei (%),[7],44%
same,Population Healthy Nuclei (%),[7],5%
same,Population Hoechst High Intensity Objects (%),[7],21%
same,Population Membrane Permeable-Phenotype (%),[7],100%
same,Population Mitochondria Different-Phenotype (%),[7],100%
same,Population Mitotic Cells (%),[7],2%
same,Population Normal (%),[7],78%
same,Population Pyknosed Nuclei (%),[7],49%
same,Population Tubulin-Different-Phenotype (%),[7],100%
same,Total Cell Count,[7],149
same,Population Apoptotic (%),[8],100%
same,Population Fragmented Nuclei (%),[8],12%
same,Population Healthy Nuclei (%),[8],24%
same,Population Hoechst High Intensity Objects (%),[8],25%
same,Population Membrane Permeable-Phenotype (%),[8],94%
same,Population Mitochondria Different-Phenotype (%),[8],88%
same,Population Mitotic Cells (%),[8],0%
same,Population Normal (%),[8],74%
same,Population Pyknosed Nuclei (%),[8],62%
same,Population Tubulin-Different-Phenotype (%),[8],88%
same,Total Cell Count,[8],34
same,Population Apoptotic (%),[9],28%
same,Population Fragmented Nuclei (%),[9],10%
same,Population Healthy Nuclei (%),[9],58%
same,Population Hoechst High Intensity Objects (%),[9],8%
same,Population Membrane Permeable-Phenotype (%),[9],6%
same,Population Mitochondria Different-Phenotype (%),[9],11%
same,Population Mitotic Cells (%),[9],72%
same,Population Normal (%),[9],91%
same,Population Pyknosed Nuclei (%),[9],30%
same,Population Tubulin-Different-Phenotype (%),[9],10%
same,Total Cell Count,[9],211
same,Population Apoptotic (%),[10],22%
same,Population Fragmented Nuclei (%),[10],21%
same,Population Healthy Nuclei (%),[10],54%
same,Population Hoechst High Intensity Objects (%),[10],13%
same,Population Membrane Permeable-Phenotype (%),[10],5%
same,Population Mitochondria Different-Phenotype (%),[10],10%
same,Population Mitotic Cells (%),[10],77%
same,Population Normal (%),[10],86%
same,Population Pyknosed Nuclei (%),[10],24%
same,Population Tubulin-Different-Phenotype (%),[10],15%
same,Total Cell Count,[10],76
same,Population Apoptotic (%),[11],92%
same,Population Fragmented Nuclei (%),[11],50%
same,Population Healthy Nuclei (%),[11],2%
same,Population Hoechst High Intensity Objects (%),[11],22%
same,Population Membrane Permeable-Phenotype (%),[11],50%
same,Population Mitochondria Different-Phenotype (%),[11],100%
same,Population Mitotic Cells (%),[11],7%
same,Population Normal (%),[11],77%
same,Population Pyknosed Nuclei (%),[11],46%
same,Population Tubulin-Different-Phenotype (%),[11],100%
same,Total Cell Count,[11],177
same,Population Apoptotic (%),[12],100%
same,Population Fragmented Nuclei (%),[12],31%
same,Population Healthy Nuclei (%),[12],41%
same,Population Hoechst High Intensity Objects (%),[12],30%
same,Population Membrane Permeable-Phenotype (%),[12],92%
same,Population Mitochondria Different-Phenotype (%),[12],89%
same,Population Mitotic Cells (%),[12],0%
same,Population Normal (%),[12],69%
same,Population Pyknosed Nuclei (%),[12],26%
same,Population Tubulin-Different-Phenotype (%),[12],92%
same,Total Cell Count,[12],43
